# From ChEMBL document CHEMBL2385029, “Cytotoxic activities of substituted 3-(3,4,5-trimethoxybenzylidene)-1,3-dihydroindol-2-ones and studies on their mechanisms of action” (Eur J Med Chem, 2013)
# Calls of active or inactive are those of the source. The rule behind the calls is not given here.
# Assays:
# [1] = Inhibition of bovine brain tubulin assembly after 20 mins
# Bos taurus = organism: Bos taurus; assay: Displacement of [3H]colchicine from bovine brain tubulin at 5 uM after 10 mins
# [2] = Cytotoxicity against human ovarian cancer cells after 48 hrs; type: functional; details: Cancer cell lines
# Summary of the method: (§1)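 NCI 60-cell panel, values averaged per subpanel. Compounds were dissolved in DMSO and first screened at a single 10⁻⁵ M dose. Active ones then went to five concentrations at ten-fold dilutions, top 10⁻⁴ M (10⁻³ M for some), with 48 h exposure.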
# [3] = biological target: T1, NADPH oxidase 4 (Homo sapiens) (UniProt Q9NPH5); assay: Inhibition of NOX4 in human B1647 cells assessed as reduction of ROS production after 20 mins by DCFH-DA fluorescence assay; type: cell-based; details: in the assay text read “after 30 mins” for “after 20 mins”
# T1 sequence (whole entry): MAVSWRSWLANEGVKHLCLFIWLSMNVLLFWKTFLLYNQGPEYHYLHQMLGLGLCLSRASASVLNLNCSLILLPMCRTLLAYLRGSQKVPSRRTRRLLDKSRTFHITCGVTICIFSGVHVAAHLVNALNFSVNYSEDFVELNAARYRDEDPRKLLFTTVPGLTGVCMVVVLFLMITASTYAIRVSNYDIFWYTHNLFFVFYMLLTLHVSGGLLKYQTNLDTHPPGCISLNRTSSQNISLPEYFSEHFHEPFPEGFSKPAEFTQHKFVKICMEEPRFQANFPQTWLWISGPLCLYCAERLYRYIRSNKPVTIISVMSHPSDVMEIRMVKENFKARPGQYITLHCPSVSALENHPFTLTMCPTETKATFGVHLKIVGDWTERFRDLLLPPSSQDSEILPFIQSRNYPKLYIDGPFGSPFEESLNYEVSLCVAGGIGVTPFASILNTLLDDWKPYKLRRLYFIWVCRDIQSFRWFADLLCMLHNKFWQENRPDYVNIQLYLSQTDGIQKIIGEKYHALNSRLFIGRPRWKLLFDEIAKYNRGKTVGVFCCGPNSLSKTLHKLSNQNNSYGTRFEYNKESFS
# Summary of the method: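 B1647 cells given compound (DMSO) at 5 or 10 µM for 30 min, then at 1 × 10⁶/mL washed twice in PBS and loaded with 5 µM DCFH-DA for 20 min at 37 °C. DCF fluorescence read in multiwell plate; four independent experiments.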
# [4] = Cytotoxicity against human colon cancer cells after 48 hrs; type: functional; details: Cancer cell lines
# Summary of the method: as §1
# [5] = Cytotoxicity against human breast cancer cells after 48 hrs; type: functional; details: Cancer cell lines
# Summary of the method: as §1
# [6] = Cytotoxicity against human CNS cancer cells after 48 hrs; type: functional; details: Cancer cell lines
# Summary of the method: as §1
# [7] = Cytotoxicity against human melanoma cells after 48 hrs; type: functional; details: Melanoma cell
# [8] = Cytotoxicity against human leukemia cells after 48 hrs; type: functional; details: Leukemia cell
# [9] = biological target: T1, NADPH oxidase 4 (Homo sapiens); assay: Inhibition of NOX4 in human nox2 silenced B1647 cells assessed as reduction of ROS production at 50 nM after 20 mins by DCFH-DA fluorescence assay; type: cell-based; details: 5 or 10 uM, in the assay text read “at 5 or 10 uM after 30 mins” for “at 50 nM after 20 mins”
# Summary of the method: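 B1647 cells nucleofected with Nox2 siRNA or scrambled siRNA (final 50 nM), used after 24–48 h. Compound treatment for 30 min, then 5 µM DCFH-DA loading for 20 min at 37 °C and DCF fluorescence read. Scrambled cells served as control.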
# [10] = Cytotoxicity against human prostate cancer cells after 48 hrs; type: functional; details: Cancer cell lines
# Summary of the method: as §1
# [11] = Inhibition of nox4 expression in human B1647 cells at 10 uM after 24 hrs by Western blot analysis relative to control; type: functional
# Summary of the method: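 B1647 cells treated 24 h at 10 µM. Lysates (40 µg protein per lane) run on 10% SDS-PAGE and transferred to nitrocellulose. Blots probed with anti-Nox4, with β-tubulin as loading control, and detected by chemiluminescence. Bands quantified by densitometry in arbitrary units relative to control; three independent experiments.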
# [12] = Cytotoxicity against human renal cancer cells after 48 hrs; type: functional; details: Cancer cell lines
# [13] = Cytotoxicity against human NSCLC cells after 48 hrs; type: functional
# Summary of the method: as §1
# B1647 = assay: Cytotoxicity against human B1647 cells at 5 to 10 uM after 24 hrs by MTT assay; type: functional, cell-based
# Summary of the method: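 B1647 human AML cells grown in IMDM with 5% human serum (37 °C, 5% CO2); 10⁶ cells per well in 1 mL exposed to 5 or 10 µM compound (DMSO) for 24 h. MTT 0.5 mg/mL added for 4 h at 37 °C, formazan dissolved overnight in 10% SDS/0.01 M HCl, A570 read. Four independent experiments.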
# [14] = read-out: LC50 (the source's name)
structure (smiles),measurement,setting,value
COc1ccc2c(c1)/C(=C\c1cc(OC)c(OC)c(OC)c1)C(=O)N2,IC50,[1],6.1 µM
same,inhibition,Bos taurus,35%
COc1cc(/C=C2/C(=O)Nc3cc(C)c(O)cc32)cc(OC)c1OC,GI50,[2],7.1 µM
same,TGI,[2],37.1 µM
same,CC50,[2]; [14],87.1 µM
same,IC50,[1],> 20 µM
same,inhibition,[3],Dose-dependent effect
same,GI50,[4],4 µM
same,LC50,[4],53.7 µM
same,TGI,[4],18.2 µM
same,GI50,[5],2.5 µM
same,LC50,[5],74.1 µM
same,TGI,[5],14.4 µM
same,GI50,[6],5.2 µM
same,LC50,[6],85.1 µM
same,TGI,[6],25.7 µM
same,GI50,[7],3.6 µM
same,TGI,[7],16.6 µM
same,CC50,[7]; [14],53.7 µM
same,GI50,[8],1.8 µM
same,CC50,[8]; [14],70.8 µM
same,inhibition,[9],Active
same,GI50,[10],3.9 µM
same,TGI,[10],30.9 µM
same,CC50,[10]; [14],91.2 µM
same,fold change (FC),[11],0.64
same,GI50,[12],7.1 µM
same,LC50,[12],66.1 µM
same,TGI,[12],25.1 µM
same,GI50,[13],5.7 µM
same,TGI,[13],31.6 µM
same,CC50,[13]; [14],79.4 µM
same,Activity,B1647,Active
COc1cc(/N=C2\C(=O)N(Cc3ccccc3)c3ccccc32)cc(OC)c1OC,IC50,[1],3.3 µM
same,inhibition,Bos taurus,31%
